The text below walks through data of publication PMC8905529 (RSC Chemical Biology, 2022).

The test system of one series is trypsin. The series is described as follows: Enzymatic. The series is classed as in vitro ADME. Conditions: trypsin in PBS, pH 7.4. The gist of the method: (§1)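 Test peptide at 0.33 mM final in PBS (pH 7.4) with trypsin or chymotrypsin at 0.05 μg mL−1 final. Incubated at 37 °C with shaking (200 rpm) for 24 h. Fragments were identified by MALDI-TOF MS and ESI-TOF LC-MS.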

The test system of the next series is chymotrypsin. The experiment in a line: Enzymatic. Conditions: chymotrypsin in PBS, pH 7.4. In kind it is in vitro ADME. The method, boiled down:
as §1

For series [1], the target named is T1, ComD1 receptor (Streptococcus pneumoniae serotype 2, UniProt A0A0H2ZM50).
T1 sequence (A0A0H2ZM50 1-441): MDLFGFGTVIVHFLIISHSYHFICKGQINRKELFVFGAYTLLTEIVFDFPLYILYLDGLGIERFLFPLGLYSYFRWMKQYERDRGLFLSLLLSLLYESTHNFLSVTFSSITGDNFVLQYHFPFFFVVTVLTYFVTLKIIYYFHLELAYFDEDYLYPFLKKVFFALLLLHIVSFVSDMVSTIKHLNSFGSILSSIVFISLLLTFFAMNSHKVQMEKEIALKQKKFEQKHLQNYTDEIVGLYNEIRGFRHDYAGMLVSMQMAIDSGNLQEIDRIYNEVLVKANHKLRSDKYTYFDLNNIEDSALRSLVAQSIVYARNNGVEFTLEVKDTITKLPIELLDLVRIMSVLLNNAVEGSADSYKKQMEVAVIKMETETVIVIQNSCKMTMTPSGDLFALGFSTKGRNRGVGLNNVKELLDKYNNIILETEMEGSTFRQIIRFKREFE
The series is described as follows: β-galactosidase activation reporter assay, D39pcomX::lacZ. The series is classed as cell-based. The gist of the method: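 D39pcomX::lacZ was grown on THY agar (5% horse serum, 4 μg mL−1 chloramphenicol), then in THY overnight, diluted 1:50 and grown to OD600 0.30–0.35. […] After 30 min at 37 °C, cells were lysed with Triton X-100 and given ONPG (0.4 mg mL−1, pH 7.0) for 3 h. Reads: OD420/550, Miller units; EC50 by nonlinear regression.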
A general note: A reporter such as luciferase makes a cellular process visible.

The target in series [2] is T1, ComD1 receptor. The experiment in a line: β-galactosidase competitive inhibition reporter assay, D39pcomX::lacZ. The series is classed as cell-based. The gist of the method: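 Early-exponential D39pcomX::lacZ in THY (OD600 0.30–0.35) was incubated 30 min at 37 °C. Cells were then Triton X-100-lysed and given ONPG (0.4 mg mL−1) for 3 h at 37 °C, quenched with sodium carbonate, and read at OD420/550 for Miller units.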

Where a SMILES comes first, the peptide text is derived from it. [ ]: non-standard residue; d: D form. Cha = N[C@@H](CC1CCCCC1)C(=O)O; hLeu = CC(C)CC[C@H](N)C(=O)O

Take `CC[C@H](C)[C@H](NC(=O)[C@H](Cc1ccccc1)NC(=O)[C@H](CC(=O)O)NC(=O)[C@H](CCCNC(=N)N)NC(=O)[C@H](Cc1ccccc1)NC(=O)[C@H](Cc1ccccc1)NC(=O)[C@H](CCCCN)NC(=O)[C@H](CO)NC(=O)[C@H](CC(C)C)NC(=O)[C@H](CCCNC(=N)N)NC(=O)[C@H](CCSC)NC(=O)[C@@H](N)CCC(=O)O)C(=O)N[C@@H](CC(C)C)C(=O)N[C@@H](CCC(N)=O)C(=O)N[C@@H](CCCNC(=N)N)C(=O)N[C@@H](CCCCN)C(=O)N[C@@H](CCCCN)C(=O)O` [CSP1, reference compound]: the half-life (as a rule, how long it takes for the measured level to halve) at 0.33 mM in the series with trypsin is 0.5 h; in the series on chymotrypsin, 1 h. With `CSCC[C@H](NC(=O)[C@@H](N)CCC(=O)O)C(=O)N[C@@H](CCCNC(=N)N)C(=O)N[C@@H](CC(C)C)C(=O)N[C@@H](CO)C(=O)N[C@@H](CCCCN)C(=O)N[C@@H](CC1CCCCC1)C(=O)N[C@@H](Cc1ccccc1)C(=O)N[C@@H](CCCNC(=N)N)C(=O)N[C@@H](CC(=O)O)C(=O)N[C@@H](Cc1ccccc1)C(=O)N[C@@H](CC1CCCCC1)C(=O)N[C@@H](CC(C)C)C(=O)N[C@@H](CCC(N)=O)C(=O)N[C@@H](CCCNC(=N)N)C(=O)N[C@@H](CCCCN)C(=O)N[C@@H](CCCCN)C(=O)O` [CSP1-F7Cha/I12Cha] (H-EMRLSK[Cha]FRDF[Cha]LQRKK-OH), the half-life at 0.33 mM in the series with trypsin is 3 h; in the series with chymotrypsin it was 6 h. For the same compound, the EC50 (usually the concentration at which the effect is half-maximal) at ComD1 receptor [1] was under 1 nM.

For `CC[C@H](C)[C@H](NC(=O)[C@H](Cc1ccccc1)NC(=O)[C@H](CC(=O)O)NC(=O)[C@H](CCCNC(=N)N)NC(=O)[C@H](Cc1ccccc1)NC(=O)[C@H](CC1CCCCC1)NC(=O)[C@H](CCCCN)NC(=O)[C@H](CO)NC(=O)[C@H](CC(C)C)NC(=O)[C@H](CCCNC(=N)N)NC(=O)[C@H](CCSC)NC(=O)[C@H](C)N)C(=O)N[C@@H](CC(C)C)C(=O)N[C@@H](CCC(N)=O)C(=O)N[C@@H](CCCNC(=N)N)C(=O)N[C@@H](CCCCN)C(=O)N[C@@H](CCCCN)C(=O)O` [CSP1-E1A/F7Cha] (H-AMRLSK[Cha]FRDFILQRKK-OH), the half-life at 0.33 mM in the series on trypsin and in the series on chymotrypsin was 4 h in each case. Moreover, at ComD1 receptor [2], the IC50 (usually the concentration at which inhibition is half-maximal) was found to be 36 nM. Take `CSCC[C@H](NC(=O)[C@H](C)N)C(=O)N[C@@H](CCCNC(=N)N)C(=O)N[C@@H](CC(C)C)C(=O)N[C@@H](CO)C(=O)N[C@@H](CCCCN)C(=O)N[C@@H](CC1CCCCC1)C(=O)N[C@@H](Cc1ccccc1)C(=O)N[C@@H](CCCNC(=N)N)C(=O)N[C@@H](CC(=O)O)C(=O)N[C@@H](Cc1ccccc1)C(=O)N[C@@H](CC1CCCCC1)C(=O)N[C@@H](CC(C)C)C(=O)N[C@@H](CCC(N)=O)C(=O)N[C@@H](CCCNC(=N)N)C(=O)N[C@@H](CCCCN)C(=O)N[C@@H](CCCCN)C(=O)O` [CSP1-E1A/F7Cha/I12Cha] (H-AMRLSK[Cha]FRDF[Cha]LQRKK-OH): on ComD1 receptor [2], the IC50 was 72 nM.

Regarding `CC[C@H](C)[C@H](NC(=O)[C@H](Cc1ccccc1)NC(=O)[C@H](CC(=O)O)NC(=O)[C@H](CCCNC(=N)N)NC(=O)[C@H](Cc1ccccc1)NC(=O)[C@H](CCC(C)C)NC(=O)[C@H](CCCCN)NC(=O)[C@H](CO)NC(=O)[C@H](CC(C)C)NC(=O)[C@H](CCCNC(=N)N)NC(=O)[C@H](CCSC)NC(=O)[C@H](C)N)C(=O)N[C@@H](CC(C)C)C(=O)N[C@@H](CCC(N)=O)C(=O)N[C@@H](CCCNC(=N)N)C(=O)N[C@@H](CCCCN)C(=O)N[C@@H](CCCCN)C(=O)O` [CSP1-E1A/F7HLeu] (H-AMRLSK[hLeu]FRDFILQRKK-OH), the 50% inhibitory concentration (IC50) on ComD1 receptor [2] turned out to be 72 nM. Compound `CSCC[C@H](NC(=O)[C@H](C)N)C(=O)N[C@@H](CCCNC(=N)N)C(=O)N[C@@H](CC(C)C)C(=O)N[C@@H](CO)C(=O)N[C@@H](CCCCN)C(=O)N[C@@H](CC1CCCCC1)C(=O)N[C@@H](Cc1ccccc1)C(=O)N[C@@H](CCCNC(=N)N)C(=O)N[C@@H](CC(=O)O)C(=O)N[C@@H](Cc1ccccc1)C(=O)N[C@@H](CCC(C)C)C(=O)N[C@@H](CC(C)C)C(=O)N[C@@H](CCC(N)=O)C(=O)N[C@@H](CCCNC(=N)N)C(=O)N[C@@H](CCCCN)C(=O)N[C@@H](CCCCN)C(=O)O` [CSP1-E1A/F7Cha/I12HLeu] (H-AMRLSK[Cha]FRDF[hLeu]LQRKK-OH) returned an IC50 on ComD1 receptor [2] of 57 nM. The IC50 values of the last two compounds are within 1.5-fold of each other.
